The values that follow come from article PMC3962999 (The Biochemical journal, 2011).

Positions count from the first letter of the chain named.

The target in one test is T1, PBD1 (PPIP5K1) (Homo sapiens, UniProt Q6PFW1).
T1 sequence (Q6PFW1 382-917): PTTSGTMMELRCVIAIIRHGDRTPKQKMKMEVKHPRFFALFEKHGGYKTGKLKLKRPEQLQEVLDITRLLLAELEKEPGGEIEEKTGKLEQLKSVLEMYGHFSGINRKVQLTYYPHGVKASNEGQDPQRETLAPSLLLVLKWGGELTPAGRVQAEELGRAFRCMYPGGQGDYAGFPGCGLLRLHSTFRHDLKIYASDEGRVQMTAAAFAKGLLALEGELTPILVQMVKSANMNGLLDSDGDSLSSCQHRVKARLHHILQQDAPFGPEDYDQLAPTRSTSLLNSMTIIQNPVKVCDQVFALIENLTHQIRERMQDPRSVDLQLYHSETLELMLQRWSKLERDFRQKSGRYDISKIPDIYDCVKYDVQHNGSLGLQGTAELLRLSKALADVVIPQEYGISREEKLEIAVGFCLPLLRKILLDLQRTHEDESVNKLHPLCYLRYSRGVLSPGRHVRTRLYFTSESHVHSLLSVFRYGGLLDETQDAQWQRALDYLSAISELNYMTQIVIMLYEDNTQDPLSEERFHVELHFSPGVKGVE
Description: SPR equilibrium binding to immobilized lipid vesicles, PBD1. To be noted: SPR, in words. The method, boiled down:
(§1)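 Large unilamellar vesicles (PtdCho/PtdE/test phosphoinositide 77:20:3) were captured on an L1 chip to 5000 RU. Signals were corrected against phosphoinositide-free vesicles. Kd came from nonlinear fitting of Req = Rmax/(1+Kd/C). Concentrations were: GRP-1 PH domain 2.5–125 nM; PBD1 on PtdIns(3,4,5)P₃ 5–150 nM; bisphosphate vesicles 75–1900 nM.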

In another test the target is T2, PBD2 (PPIP5K2) (Homo sapiens, UniProt O43314).
T2 sequence (O43314 371-901 isoform O43314-2): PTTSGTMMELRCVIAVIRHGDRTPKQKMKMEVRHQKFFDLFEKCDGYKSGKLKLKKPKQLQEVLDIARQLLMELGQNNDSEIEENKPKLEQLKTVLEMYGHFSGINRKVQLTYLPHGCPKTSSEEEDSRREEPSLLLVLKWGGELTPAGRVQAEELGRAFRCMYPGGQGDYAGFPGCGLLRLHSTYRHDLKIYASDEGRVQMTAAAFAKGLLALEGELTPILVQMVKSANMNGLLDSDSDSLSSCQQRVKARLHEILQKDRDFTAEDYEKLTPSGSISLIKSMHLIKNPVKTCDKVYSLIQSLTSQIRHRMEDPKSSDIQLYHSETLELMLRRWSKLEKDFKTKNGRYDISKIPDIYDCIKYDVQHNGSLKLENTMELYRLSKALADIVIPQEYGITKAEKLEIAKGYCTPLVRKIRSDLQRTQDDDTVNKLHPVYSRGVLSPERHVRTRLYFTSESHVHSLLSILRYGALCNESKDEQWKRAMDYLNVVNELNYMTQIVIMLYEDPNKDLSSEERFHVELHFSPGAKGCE
The experiment in a line: SPR equilibrium binding to immobilized lipid vesicles, PBD2. To be noted: SPR, in words. The method, boiled down:
as §1

A further test has as its target T3, PBD1R417A (Homo sapiens, UniProt Q6PFW1, R417A).
T3 sequence (Q6PFW1 382-917 R417A): T1 sequence (Q6PFW1 382-917) with R36A
The experiment in a line: SPR equilibrium binding, PBD1 R417A mutant. To be noted: results not shown.

Consider PtdIns(4,5)P2, for which the “binding to PBD1” value at PBD1 (PPIP5K1) is listed as “significantly weaker ligands”. Also, at PBD2 (PPIP5K2), the “binding to PBD2” value is recorded as “relatively weakly”. For the same substance, the “binding to PBD1 R417A” value at PBD1R417A was “eliminated all detectable binding”.
